Records with an inconclusive call do not appear.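 Rule for the calls, unless noted: active = inhibition over a set limit, the all-compound mean plus 3 SD, in both replicate runs; inconclusive = over that limit in just one replicate run; inactive = at or under that limit in both runs.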
What was measured:
[1] = S. cerevisiae growth inhibition in permissive medium (OD615), pilot counter-assay for S. cerevisiae lifespan shortening project, permissive growth control (AID 705;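 active = growth inhibition above 25% in both replicates, a cutoff set 3 SD above the mean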); details: OD615, 24 h, at 10 µM, active compounds read high
Summary of the method: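 System: engineered DeaD yeast; Medium: permissive raffinose/galactose medium; Compound dosing: 10 µM single dose, 0.25% DMSO; Incubation: 4 h cell pre-growth, 24 h exposure at 30 °C; Technique: OD at 615 nm; Evaluation: growth inhibition from lowered OD615 after 24 h.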

[2] = S. cerevisiae growth inhibition in restrictive medium, OD615, pilot screen, restrictive growth control, yeast lifespan reduction project (AID 706;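 active = growth inhibition above a set limit, 3 SD over mean compound inhibition, in both replicates, cut at about 43% in these data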;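 note: modified DeaD lifespan yeast strain shifted to restrictive glucose medium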); details: OD615, 48 h, at 10 µM, active compounds read high
Summary of the method: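 Material: modified S. cerevisiae; buffer or medium: CSMM-D glucose medium; doses: one concentration, 10 µM final, 0.25% DMSO; incubation: 48 h compound exposure at 30 °C; detection: optical density at 615 nm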

[3] = doxorubicin toxicity protection in MRP-1 cells – H69AR cells, CellTiter-Glo, duplicate, MRP-1 activator project, pilot screen (AID 807;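 active = viability increase at or above a cutoff of the median across tested compounds plus 3 SD, cut at about 8.5% in these data, passing the limit was not always enough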;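 note: compound pretreatment 18-22 h then 72 h combined with doxorubicin; 0% = doxorubicin alone and 100% = vehicle without doxorubicin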); details: H69AR viability with doxorubicin, CellTiter-Glo luminescence; at 10 µM; active compounds read high
[4] = viability of HCT116 without oncogenic beta-catenin – human colon tumor cells, pilot screen (AID 823;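 active = cell viability at or below a set limit in both duplicate runs, the limit being the all-compound median minus 4 SD, cut at about 23% in these data, passing the limit was not always enough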;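 note: 0% = wells killed by 20 µM Hyamine and 100% = untreated DMSO cell wells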); details: HCT116 beta-catenin knockout viability, CellTiter-Glo, 60 h; at 10 µM; active compounds read low
[5] = viability of PTEN-null HCT116 cells – cell-based, HCT116 clonal line, CellTiter-Glo, pilot screen (AID 824;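 active = viability at or below 27.92% in each of two runs, the all-compound median minus 4 SD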;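 note: 0% = 20 µM Hyamine control and 100% = vehicle cell control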); details: HCT116 PTEN-deleted viability, 60 h, at 10 µM, active compounds read low
[6] = RAM pathway blockade in budding yeast – dse1pr::URA3 reporter, 5-FOA selection, pilot screen (AID 869);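 note: 0% = DMSO wells with no growth and 100% = 10 µM 1-NA-PP1 with full growth; RAM network block rescues cells from 5-FOA so hits raise OD615 growth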; details: S. cerevisiae dse1pr::URA3 5-FOA growth, OD615, 2 d; at 10 µM; active compounds read high; strain carries analog-sensitive mutant Cbk1 kinase
[7] = RAM signaling pathway blockade in yeast – S. cerevisiae, Pdr1DBD-CYC8 efflux-inhibited sensitized strain, primary screen (AID 1298;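 active = RAM network inhibition above 8.4% in each of two replicates, 3 SD over the compound average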;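 note: 0% = DMSO untreated cells without growth and 100% = 10 µM 1-NA-PP1 full growth; higher means more yeast growth rescued from 5-FOA killing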); details: S. cerevisiae cbk1-as DSE1-URA3 strain, 5-FOA growth OD615, 2 d; at 50 µM; active compounds read high

CCOc1ccc(C2CC(c3ccccc3C)n3ncnc3N2)cc1 (configuration not stated)
inactive: growth inhibition [1] -6.31% | growth inhibition [2] 13.4% | viability increase [3] -1.48% | viability [4] 87.3% | viability [5] 77.4% | inhibition [6] 1.83% | RAM network inhibition [7] -1.78%

Cn1nc(CC(=O)NC2CCCCCC2)c2ccccc2c1=O
inactive: growth inhibition [1] 3.21% | growth inhibition [2] 6.03% | viability increase [3] -2.58% | viability [4] 62.4% | viability [5] 76.4% | inhibition [6] 0.825% | RAM network inhibition [7] 1.38%

O=C1C(C=NCc2ccco2)=C(O)c2ccccc21
inactive: growth inhibition [1] -0.635% | growth inhibition [2] -1.76% | viability increase [3] -3.09% | viability [4] 82.1% | viability [5] 89.9% | inhibition [6] 0.74% | RAM network inhibition [7] -0.41%

CC12CN3CC(C)(CN(C1)C3c1ccc(Br)cc1)C2=O (configuration not stated)
inactive: growth inhibition [1] -1.9% | growth inhibition [2] 3.54% | viability increase [3] -2.12% | viability [4] 95.2% | viability [5] 96.9% | inhibition [6] 0.265% | RAM network inhibition [7] 0.82%

CC(C)CCNC(=O)C1C2C=CC3(CN(Cc4ccccc4Cl)C(=O)C13)O2 (configuration not stated)
inactive: growth inhibition [1] -8.87% | growth inhibition [2] -13.5% | viability increase [3] -3.35% | viability [4] 103% | viability [5] 98.3% | inhibition [6] 0.82% | RAM network inhibition [7] 8.03%

Cn1ccnc1SCC(=O)Nc1cccc(C(F)(F)F)c1
inactive: growth inhibition [1] 0.76% | growth inhibition [2] 10.5% | viability increase [3] -4.88% | viability [4] 96.4% | viability [5] 96.8% | inhibition [6] 0.71% | RAM network inhibition [7] 4.72%

O=C(Nc1ccccc1Cl)c1ccc2c(c1)N(Cc1ccc(F)cc1)C(=O)CS2=O (configuration not stated)
inactive: growth inhibition [1] -5.36% | growth inhibition [2] -7.24% | viability increase [3] 1.1% | viability [4] 83.3% | viability [5] 72.5% | inhibition [6] 3.9% | RAM network inhibition [7] 3.95%

O=C(O)CCNc1cc2ccccc2cc1C(=O)O
inactive: growth inhibition [1] -15.4% | growth inhibition [2] -3.88% | viability increase [3] -1.49% | viability [4] 97.3% | viability [5] 96.5% | inhibition [6] 1.59% | RAM network inhibition [7] -0.37%

c1cc2c3c(cccc3c1)C(N1CCCCC1)=N2
inactive: growth inhibition [1] 1.8% | growth inhibition [2] -3.38% | viability increase [3] -4.54% | viability [4] 72.1% | viability [5] 74.4% | inhibition [6] 0.665% | RAM network inhibition [7] 1.88%

OC1CC(c2ccco2)NC2(CCCCC2)C1 (configuration not stated)
inactive: growth inhibition [1] -4.09% | growth inhibition [2] 1.06% | viability increase [3] -1.66% | viability [4] 97.2% | viability [5] 94.6% | inhibition [6] 0.39% | RAM network inhibition [7] 2.73%

CCOC(=O)c1c(CN2CCCCC2)n(C)c2ccc(OC)c(S(=O)(=O)c3ccccc3)c12
inactive: growth inhibition [1] -6.81% | growth inhibition [2] -19.7% | viability increase [3] -3.9% | viability [4] 96.3% | viability [5] 92.4% | inhibition [6] 0.105% | RAM network inhibition [7] 3.27%

CCCCn1c(CCC(=O)O)ccc1-c1cccs1
inactive: growth inhibition [1] 6.82% | growth inhibition [2] 10.6% | viability increase [3] -3.36% | viability [4] 97.1% | viability [5] 94.8% | inhibition [6] 0.85% | RAM network inhibition [7] -1.84%

CCOc1ccc(NC(=O)CSc2nnc(Cn3c(=O)sc4ccccc43)n2C)cc1
inactive: growth inhibition [1] -5.25% | growth inhibition [2] -0.055% | viability increase [3] -2.49% | viability [4] 98% | viability [5] 103% | inhibition [6] 0.83% | RAM network inhibition [7] 7.78%

C=CCn1c(SCCCc2ccccc2)nc2c1c(=O)[nH]c(=O)n2C
inactive: growth inhibition [1] 5.96% | growth inhibition [2] 6.29% | viability increase [3] -5.7% | viability [4] 67.8% | viability [5] 65.2% | inhibition [6] 0.525% | RAM network inhibition [7] 4.94%

CC1Cn2c(nnc2-c2cccc(N)c2)S1 (configuration not stated)
inactive: growth inhibition [1] 1.06% | growth inhibition [2] 14.3% | viability increase [3] -1.3% | viability [4] 98.7% | viability [5] 100% | inhibition [6] 1.52% | RAM network inhibition [7] 3.44%

COCCn1c(CN(C)Cc2ccccc2)nc2c1c(=O)n(C)c(=O)n2C
inactive: growth inhibition [1] -5.71% | growth inhibition [2] 8.7% | viability increase [3] 0.55% | viability [4] 87.8% | viability [5] 91.5% | inhibition [6] 3.04% | RAM network inhibition [7] 1.53%

Cc1cc(N2CCOCC2)nc2cc(O)ccc12
inactive: growth inhibition [1] -10.3% | growth inhibition [2] -15.5% | viability increase [3] -1.02% | viability [4] 97.4% | viability [5] 87.6% | inhibition [6] 1.31% | RAM network inhibition [7] 5.97%

CCOc1ccc2nc(N3CCC(C(=O)N4CCN(c5ccccn5)CC4)CC3)sc2c1
inactive: growth inhibition [1] -4.53% | growth inhibition [2] -8.55% | viability increase [3] -6.17% | viability [4] 50.9% | viability [5] 55.7% | inhibition [6] -0.605% | RAM network inhibition [7] 2.36%

CC1CCCCN1Cc1nc2c(c(=O)n(C)c(=O)n2C)n1Cc1cccc2ccccc12 (configuration not stated)
inactive: growth inhibition [1] -4.17% | growth inhibition [2] -4.83% | viability increase [3] -0.2% | viability [4] 94.2% | viability [5] 89% | inhibition [6] 1.91% | RAM network inhibition [7] 2.8%

CCSc1nnc(NC(=O)CSc2nc3c(c(=O)n2CCOC)SC(C)C3)s1 (configuration not stated)
inactive: growth inhibition [1] -5.35% | growth inhibition [2] -1.1% | viability increase [3] -2.95% | viability [4] 94.1% | viability [5] 94.4% | inhibition [6] 2.09% | RAM network inhibition [7] 7.38%

O=C(NC1CCCc2ccccc21)C1CCN(C(=O)c2sccc2-n2cccc2)CC1 (configuration not stated)
inactive: growth inhibition [1] -5.99% | growth inhibition [2] -8.89% | viability increase [3] -4.24% | viability [4] 84.7% | viability [5] 78.7% | inhibition [6] -0.305% | RAM network inhibition [7] 4.28%

Cc1ccc2c(c1)c1c(n2CC(O)Cn2c(C)nc3ccccc32)C(=O)CCC1 (configuration not stated)
inactive: growth inhibition [1] -7.12% | growth inhibition [2] -1.9% | viability increase [3] -0.7% | viability [4] 59.2% | viability [5] 62.2% | inhibition [6] 2.33% | RAM network inhibition [7] 7.19%

COc1ccc(Nc2nc(N)nc(CN3CCc4ccccc4C3)n2)cc1
inactive: growth inhibition [1] -5.29% | growth inhibition [2] -14.9% | viability increase [3] -5.38% | viability [4] 44.7% | viability [5] 48.4% | inhibition [6] 0.725% | RAM network inhibition [7] 4.84%

N#CC1=C(SCC(=O)Nc2ccccc2)NC(=O)CC1c1ccc(O)cc1 (configuration not stated)
inactive: growth inhibition [1] -15.2% | growth inhibition [2] -10.5% | viability increase [3] -2.43% | viability [4] 91.4% | viability [5] 86.5% | inhibition [6] 1.42% | RAM network inhibition [7] -0.69%

CCC(c1ccccc1)c1nc(-c2ccccn2)no1 (configuration not stated)
inactive: growth inhibition [1] -3.45% | growth inhibition [2] -5.84% | viability increase [3] 1.44% | viability [4] 91.8% | viability [5] 97.8% | inhibition [6] 0.495% | RAM network inhibition [7] 3.77%

CC(=O)N1CCC(N(CCCOC(C)C)C(=O)Nc2ccc(Cl)cc2)CC1
inactive: growth inhibition [1] -2.75% | growth inhibition [2] 0.145% | viability increase [3] -0.86% | viability [4] 93% | viability [5] 95.9% | inhibition [6] 0.365% | RAM network inhibition [7] 3.16%

O=C(CNS(=O)(=O)c1ccc(C(=O)N2CCCCC2)cc1)N1CCCCC1
inactive: growth inhibition [1] -11.9% | growth inhibition [2] -18.1% | viability increase [3] 0.86% | viability [4] 93.3% | viability [5] 90.8% | inhibition [6] -0.19% | RAM network inhibition [7] 3.77%

c1ccc(-c2noc(CSc3nnnn3-c3ccccc3)n2)cc1
inactive: growth inhibition [1] -10.7% | growth inhibition [2] 22.4% | viability increase [3] 0.25% | viability [4] 97.8% | viability [5] 94% | inhibition [6] 0.485% | RAM network inhibition [7] 3.86%

Cc1cc(NS(=O)(=O)c2ccc(NC(=O)Nc3ccccc3)cc2)no1
inactive: growth inhibition [1] 4.26% | growth inhibition [2] -7.87% | viability increase [3] 1.41% | viability [4] 101% | viability [5] 103% | inhibition [6] 1.92% | RAM network inhibition [7] 1.02%

CC(=O)Nc1nc2cc3c(cc2s1)OCO3
inactive: growth inhibition [1] -3.77% | growth inhibition [2] -8.01% | viability increase [3] -1.9% | viability [4] 96.4% | viability [5] 91.9% | inhibition [6] 1.81% | RAM network inhibition [7] 5.55%

CN1CCCc2cc3c(C(F)(F)F)cc(=O)oc3nc21
inactive: growth inhibition [1] -5.06% | growth inhibition [2] 5.85% | viability increase [3] -1.33% | viability [4] 94.2% | viability [5] 102% | inhibition [6] 1.14% | RAM network inhibition [7] 1.82%

CCCOC(=O)c1cccc(NC(=O)C(C)(C)C)c1
inactive: growth inhibition [1] -17.4% | growth inhibition [2] -14.3% | viability increase [3] 0.9% | viability [4] 98.7% | viability [5] 98.8% | inhibition [6] -0.725% | RAM network inhibition [7] 1.87%

O=C1CCc2cc(S(=O)(=O)N3CCCC3C(=O)N3CCN(c4ccccc4)CC3)ccc2N1 (configuration not stated)
inactive: growth inhibition [1] -10.3% | growth inhibition [2] -12.1% | viability increase [3] -3.91% | viability [4] 105% | viability [5] 85% | inhibition [6] 3.67% | RAM network inhibition [7] 4.76%

CC1=CS/C(=C(/C#N)C(=O)N2CCCCC2)N1c1ccccc1
inactive: growth inhibition [1] -0.66% | growth inhibition [2] -8.34% | viability increase [3] -1.48% | viability [4] 97.3% | viability [5] 95.8% | inhibition [6] 0.425% | RAM network inhibition [7] 2.37%

COc1ccc(S(=O)(=O)Cc2ccc(C(=O)N3CCN(c4cc(Cl)ccc4C)CC3)o2)cc1
inactive: growth inhibition [1] -4.16% | growth inhibition [2] -10.7% | viability increase [3] -2.31% | viability [4] 76.8% | viability [5] 67% | inhibition [6] 2.08% | RAM network inhibition [7] 3.33%

CC(=O)NC(NC(C)=O)c1ccc(N(C)C)cc1
inactive: growth inhibition [1] 2.72% | growth inhibition [2] 16.3% | viability increase [3] -0.12% | viability [4] 100% | viability [5] 100% | inhibition [6] -0.22% | RAM network inhibition [7] -0.26%

From PubChem BioAssay
